T cruzi inh: inhibitors of intracellular T. cruzi growth, primary screen, luminescence, NIH3T3 host cells. T. cruzi beta-gal in NIH3T3, 90 h. inhibition, % (test concentration not listed). 300,000 tested, 1.4% active. AID 1885, 2009;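 active = mean inhibition across valid replicates above about 55%, limit read from the data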;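 also: signal also drops with host cell toxicity which is not excluded here; 0% = plate median of DMSO wells and 100% = zero luminescence signal; higher percent means less beta-gal luminescence so fewer parasites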
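Material: NIH/3T3 host cells with β-galactosidase reporter T. cruzi; Input: 5,000 host fibroblasts per well; Medium: DMEM, 2% fetal bovine serum; Compound: 50 nL DMSO compound solution per well; Schedule: 3 h host attachment, then at least 90 h co-culture; Detection: luminescent β-galactosidase signal after 60 min lysis.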
iPSC survival up: enhancers of single-cell hiPSC survival, primary screen, ATPlite luminescence. 100% = ROCK inhibitor wells, 0% = DMSO. AID 602274, 2012. 360,000 tested, 0.044% active. survival enhancement, % at 20 µM; in the data active = survival enhancement above about 18%;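 also: cells exposed to compounds for 16 hours before the ATP read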
H9c2 TAG inh: inhibitors of triacylglycerol accumulation, primary screen, cell-based, uHTS, fluorescence, H9c2; H9c2 cells, Nile Red lipid (TAG) fluorescence; cells loaded with 200 µM oleic acid; inhibition, % at 12.5 µM; 230,000 tested, 0.66% active; AID 651582, 2012;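 active = pattern-corrected inhibition of lipid staining of at least 50% with the nuclear-stain viability signal not falling by more than 50%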;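 also: 0% = DMSO wells and 100% = triacsin C control wells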
beta cell repl: inducers of MIN6 beta-cell proliferation, primary screen, ATP luminescence, uHTS; 330,000 tested, 0.29% active; MIN6 cells proliferation, ATPlite luminescence, 48 h; cells starved in 0.2% serum; 100% = growth in 10% serum; AID 2380, 2010; proliferation, % at 10 µM;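 active = compounds whose signal lies at least 3.5 SD above the mean of all wells on their plate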;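 also: 0% = DMSO-treated cells in low-serum medium and 100% = 10% serum control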
PG9 Ab binder: binders of HIV-1 gp120 antibody PG9, primary screen, biochemical, TR-FRET. inhibition, % at 6.7 µM. 360,000 tested, 0.43% active. TR-FRET gp120-PG9 antibody binding; in the data active = inhibition above about 8.5%
Rev-erbA mod: modulators of Rev-erb alpha DNA binding, primary screen, biochemical, FITC-DNA, fluorescence polarization, uHTS; Nuclear receptor subfamily 1 group D member 1 (Homo sapiens), P20393; AID 1259318, 2017; 370,000 tested, 0.79% active; Rev-erbα–FITC-DNA binding, 90 min; activity, % at 10 µM;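 active = activity above about 14%, limit read from the data; passing the limit was not always enough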;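 also: 0% = DMSO wells with 35 nM protein and 100% = DMSO wells with 750 nM protein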
Target sequence (P20393 whole entry, looked up): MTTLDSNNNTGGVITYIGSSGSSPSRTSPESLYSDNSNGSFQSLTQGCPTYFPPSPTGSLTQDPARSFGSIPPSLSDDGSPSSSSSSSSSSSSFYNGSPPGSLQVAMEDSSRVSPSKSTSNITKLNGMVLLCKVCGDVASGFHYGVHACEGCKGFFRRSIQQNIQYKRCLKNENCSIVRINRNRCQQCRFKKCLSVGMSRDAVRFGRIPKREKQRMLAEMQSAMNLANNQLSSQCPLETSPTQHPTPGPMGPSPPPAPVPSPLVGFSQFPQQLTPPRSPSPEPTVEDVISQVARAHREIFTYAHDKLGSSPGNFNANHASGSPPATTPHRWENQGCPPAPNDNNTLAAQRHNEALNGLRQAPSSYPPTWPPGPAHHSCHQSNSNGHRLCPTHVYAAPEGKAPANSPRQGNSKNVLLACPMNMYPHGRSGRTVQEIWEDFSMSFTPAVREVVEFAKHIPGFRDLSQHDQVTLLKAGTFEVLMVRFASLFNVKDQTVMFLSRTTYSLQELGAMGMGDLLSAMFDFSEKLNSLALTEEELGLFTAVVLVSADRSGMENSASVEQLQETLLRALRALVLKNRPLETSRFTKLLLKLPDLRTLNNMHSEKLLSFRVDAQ
PG9 bind confirm: binders of anti-gp120 antibody PG9, confirmation, biochemical, TR-FRET; shares compounds with PG9 Ab binder; TR-FRET PG9 antibody binding; inhibition, % at 6.7 µM; 1,500 tested, 90% active; in the data active = inhibition above about 9%
PGV04 Ab binding: binders of control antibody PGV04, counter-screen for PG9 antibody binder project, biochemical, TR-FRET, distinct HIV envelope site. AID 651604, 2012. 1,500 tested, 95% active. TR-FRET PGV04 antibody-gp120 binding. shares compounds with PG9 Ab binder. inhibition, % at 6.7 µM; in the data active = inhibition above about 9.5%
Rev-erbA confirm: modulators of Rev-erb alpha DNA binding, confirmation, biochemical, FITC-DNA, fluorescence polarization, single point; shares compounds with Rev-erbA mod; 90 min; activation, % at 25 µM; 3,000 tested, 61% active; AID 1259319, 2017;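 active = activation at or above a set limit, or at least 3 SD above the negative control mean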;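 also: 0% = 35 nM protein with DMSO and 100% = 750 nM protein high control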
RORg counter: modulation of RORgamma DNA binding, dose response, counter-screen for Rev-erb alpha modulator project, biochemical, fluorescence polarization, FITC-DNA; shares compounds with Rev-erbA mod; purified RORgamma protein-FITC-DNA binding; IC50, µM; 910 tested, 8% active;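 active = Compounds whose fitted half-maximal concentration for disrupting protein-DNA binding is below 10 micromolar; the record names Rev-erb in its text, so the target is in doubt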
* marks the source's active call; other numbers are inactive results. The list is not random: actives were taken first. Their share in the collection is about 2.9%.

O=C(COC(=O)c1sc2ccccc2c1Cl)Nc1ncc(Cl)cc1Cl was read as T cruzi inh -11.5, iPSC survival up -2.7, H9c2 TAG inh -13.6, beta cell repl -2.0, PG9 Ab binder 20.5*, Rev-erbA mod 51.9*, PG9 bind confirm 22.1*, PGV04 Ab binding 44.8*, Rev-erbA confirm 36.0* and RORg counter >40.
For Cc1cccc(NC(=O)CSc2ncnc3c2oc2ccccc23)c1 the results were T cruzi inh 1.4, iPSC survival up 0.2, H9c2 TAG inh 16.1, beta cell repl -1.1, PG9 Ab binder 66.4*, Rev-erbA mod 601.1*, PG9 bind confirm -38.9, PGV04 Ab binding 47.1*, Rev-erbA confirm 630.8* and RORg counter 1.04*.
`Cc1ccc(-n2nnnc2SCC(=O)c2ccc3c(c2)NC(=O)CO3)c(C)c1` gave T cruzi inh -12.2, iPSC survival up -0.6, beta cell repl -2.0, PG9 Ab binder 13.3*, Rev-erbA mod 25.3*, PG9 bind confirm 10.8*, PGV04 Ab binding 30.5* and Rev-erbA confirm 23.5*.
`CCN(CC)C(=O)c1ccc2c(=O)n(Cc3ccc4c(c3)OCO4)c(=S)[nH]c2c1` gave T cruzi inh -10.7, iPSC survival up -0.7, beta cell repl -0.3, PG9 Ab binder 24.1*, Rev-erbA mod 28.6*, PG9 bind confirm 3.9, PGV04 Ab binding 8.8 and Rev-erbA confirm 11.0.
For CC1CN(S(=O)(=O)c2ccc(C(=O)Nc3nc(-c4cc5ccccc5o4)cs3)cc2)CC(C)O1 (stereo unspecified) the results were T cruzi inh -8.6, iPSC survival up -1.9, H9c2 TAG inh -8.3, beta cell repl -6.2, PG9 Ab binder 63.4*, Rev-erbA mod 64.3*, PG9 bind confirm 71.0*, PGV04 Ab binding 79.2* and Rev-erbA confirm 11.8.
For O=C(CCCn1cnc([N+](=O)[O-])n1)Nc1cccc(Cl)c1Cl the results were T cruzi inh 41.2, iPSC survival up -0.9, beta cell repl 1.0, PG9 Ab binder 1.8 and Rev-erbA mod 8.2.
Screening COc1ccccc1NC(=O)COC(=O)c1ccc2c(c1)OCCO2 returned iPSC survival up 0.0, H9c2 TAG inh -15.0, beta cell repl 5.4, PG9 Ab binder 11.3*, Rev-erbA mod 22.4*, PG9 bind confirm 6.4, PGV04 Ab binding 10.4*, Rev-erbA confirm 32.1* and RORg counter >40.
For O=c1[nH]c2c(oc3ccccc32)c(=O)n1Cc1ccccc1 the results were T cruzi inh -3.2, iPSC survival up 0.3, beta cell repl -2.6, PG9 Ab binder 2.0 and Rev-erbA mod -5.0.
Cc1ccc(C)c(S(=O)(=O)NCCCN2CCOCC2)c1 was read as T cruzi inh -6.0, iPSC survival up -1.3, H9c2 TAG inh -13.9, beta cell repl -3.6, PG9 Ab binder -1.2 and Rev-erbA mod 6.2.
Cc1cc(C)c2c(N)c(C(=O)Nc3ccccc3Br)sc2n1 was read as T cruzi inh 47.5, iPSC survival up -0.4, H9c2 TAG inh -1.5, beta cell repl -2.9, PG9 Ab binder 9.1*, Rev-erbA mod 38.3*, PG9 bind confirm 23.3*, PGV04 Ab binding 38.2* and Rev-erbA confirm 27.9*.
For CCOC(=O)c1ccc(NC(=O)CSc2nc(N3CCOCC3)nc(N3CCOCC3)n2)cc1 the results were T cruzi inh 12.1, iPSC survival up -0.5, H9c2 TAG inh 39.2, beta cell repl -0.5, PG9 Ab binder -1.4 and Rev-erbA mod -1.7.
Screening O=C(Nc1ccncc1)c1cc(S(=O)(=O)N2CCCCC2)ccc1Cl returned T cruzi inh 6.7, iPSC survival up 5.9, H9c2 TAG inh -1.3, beta cell repl -0.6, PG9 Ab binder -0.8 and Rev-erbA mod -2.7.
Screening O=[N+]([O-])c1ccc(-c2nc(Nc3ccc(O)cc3)c3ccccc3n2)cc1 returned T cruzi inh 17.6, iPSC survival up -0.3, beta cell repl -2.2, PG9 Ab binder 0.3 and Rev-erbA mod 7.3.
C=C1CCC[C@]2(C)C[C@H]3OC(=O)C(CNC(C)CC)[C@H]3CC12 (stereo partly specified) was read as T cruzi inh -27.1, iPSC survival up 1.2, beta cell repl -1.0, PG9 Ab binder -1.9 and Rev-erbA mod -0.4.
`C=C(C)/C=N/NC(=S)Nc1ccc(S(=O)(=O)N2CCOCC2)cc1` gave T cruzi inh -19.7, iPSC survival up 0.6, H9c2 TAG inh 4.8, beta cell repl -1.8, PG9 Ab binder -1.0 and Rev-erbA mod -2.1.
`CCOC(=O)c1c(C2CC2)csc1NC(=O)COC(=O)c1ccc[n+]([O-])c1` gave T cruzi inh -7.9, iPSC survival up 3.6, beta cell repl 2.9, PG9 Ab binder -1.1 and Rev-erbA mod -0.8.
CC1Oc2ccccc2N(CC(=O)NCCN2CCOCC2)C1=O (stereo unspecified) was read as T cruzi inh 18.8, iPSC survival up -0.3 and beta cell repl 2.7.
For CN(C)S(=O)(=O)c1ccc(C(=O)Nc2nc(-c3cc4ccccc4o3)cs2)cc1 the results were T cruzi inh 32.6, iPSC survival up 1.0, beta cell repl -6.3, PG9 Ab binder 0.2 and Rev-erbA mod 3.1.
For COc1ccc(C(=O)Oc2cc(C(=S)N3CCOCC3)ccc2OC)cc1 the results were T cruzi inh -19.5, iPSC survival up 2.2, beta cell repl -0.4, PG9 Ab binder -2.1 and Rev-erbA mod 4.1.
COc1ccc2c(c1)N(C)/C(=C1/SC(=NCc3ccccc3)N(c3ccccc3)C1=O)S2 was read as T cruzi inh 8.5, iPSC survival up -1.1, H9c2 TAG inh -14.6, beta cell repl -5.6, PG9 Ab binder 0.3 and Rev-erbA mod 0.4.
`COc1ccc(-n2c(SCC(=O)Nc3ccc4c(c3)OCO4)nc3ccccc3c2=O)cc1` gave T cruzi inh 29.6, iPSC survival up -0.9, beta cell repl -3.9, PG9 Ab binder -3.4 and Rev-erbA mod 1.7.

Source: PubChem BioAssay (several laboratories)
